From ChEMBL document CHEMBL2429859, “Inhibiting aberrant signal transducer and activator of transcription protein activation with tetrapodal, small molecule Src homology 2 domain binders: promising agents against multiple myeloma” (J Med Chem, 2013)

Legend:
[1] = target: Signal transducer and activator of transcription 3 (Homo sapiens, UniProt P40763); assay: Competitive binding affinity to Stat3 SH2 domain (unknown origin) using 5-FAM-GpYLPQTV-NH2 as probe assessed as phosphopetide complex formation after 30 mins by fluorescence polarization assay
Procedure, shortened: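 Fluorescence polarization. Recombinant STAT protein was incubated with the 5-FAM-GpYLPQTV-NH2 peptide probe and inhibitor for 30 min. Polarized fluorescence was plotted against inhibitor concentration, and IC50 was obtained by fitting a dose-response curve.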

OCI-AML2 = assay: Cytotoxicity against human OCI-AML2 cells assessed as cell viability after 72 hrs by MTS assay; format: functional, cell-based; details: OCI-AML2, 72 h
Procedure, shortened: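 Cells were seeded at 1-3 x 10^4 per well into wells already holding compound or vehicle, in triplicate. Incubation was 72 h at 37 °C in 5% CO2. Viability was read by MTS colorimetry relative to DMSO control, and EC50 was fitted to a standard dose-response curve where applicable.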

Sequence of Signal transducer and activator of transcription 3 (P40763 whole entry, the tested form may be a part): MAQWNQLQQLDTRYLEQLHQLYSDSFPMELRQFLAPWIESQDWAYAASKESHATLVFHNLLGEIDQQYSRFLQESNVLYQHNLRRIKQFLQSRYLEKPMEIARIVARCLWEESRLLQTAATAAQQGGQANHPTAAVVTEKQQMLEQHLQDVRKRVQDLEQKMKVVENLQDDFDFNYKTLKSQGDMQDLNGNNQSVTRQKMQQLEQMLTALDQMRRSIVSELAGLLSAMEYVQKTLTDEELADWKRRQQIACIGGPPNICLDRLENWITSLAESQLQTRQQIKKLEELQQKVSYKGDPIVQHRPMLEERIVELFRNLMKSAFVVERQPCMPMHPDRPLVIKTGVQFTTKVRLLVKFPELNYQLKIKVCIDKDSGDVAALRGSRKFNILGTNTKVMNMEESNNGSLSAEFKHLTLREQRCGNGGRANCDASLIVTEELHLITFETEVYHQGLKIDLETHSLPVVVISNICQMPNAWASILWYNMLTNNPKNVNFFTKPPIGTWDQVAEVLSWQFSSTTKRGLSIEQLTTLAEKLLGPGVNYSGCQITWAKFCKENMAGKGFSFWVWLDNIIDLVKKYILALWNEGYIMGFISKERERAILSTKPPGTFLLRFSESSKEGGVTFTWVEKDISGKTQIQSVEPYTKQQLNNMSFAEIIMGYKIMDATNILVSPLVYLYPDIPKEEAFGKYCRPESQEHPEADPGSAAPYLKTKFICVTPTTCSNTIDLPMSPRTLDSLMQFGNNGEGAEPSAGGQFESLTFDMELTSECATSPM

Row | SMILES | IC50 [1] | IC50 (OCI-AML2)
1 | Cc1ccc(S(=O)(=O)N(CC(=O)N(Cc2ccc(C3CCCCC3)cc2)c2ccc(C(=O)O)c(O)c2)Cc2ccccc2N)cc1 | 24 µM | –
2 | CCCN(CC(=O)N(Cc1ccc(C2CCCCC2)cc1)c1ccc(C(=O)O)c(O)c1)S(=O)(=O)c1ccc(C)cc1 | 17.8 µM | –
3 | Cc1ccc(S(=O)(=O)N(CC(=O)N(Cc2ccc(C3CCCCC3)cc2)c2ccc(C(=O)O)c(O)c2)Cc2cccc(C#N)c2)cc1 | 12.4 µM | –
4 | O=C(O)c1ccc(N(Cc2ccc(C3CCCCC3)cc2)C(=O)CN(Cc2c(F)c(F)cc(F)c2F)S(=O)(=O)c2c(F)c(F)c(F)c(F)c2F)cc1O | 16.6 µM | –
5 | O=C(O)c1ccc(N(Cc2ccc(C3CCCCC3)cc2)C(=O)CN(Cc2cccc(F)c2)S(=O)(=O)c2c(F)c(F)c(F)c(F)c2F)cc1O | 17.8 µM | –
6 | Cc1ccc(S(=O)(=O)N(CC(=O)N(Cc2ccc(C3CCCCC3)cc2)c2ccc(C(=O)O)c(O)c2)Cc2ccc([N+](=O)[O-])cc2)cc1 | 11 µM | –
7 | N#Cc1cccc(CN(CC(=O)N(Cc2ccc(C3CCCCC3)cc2)c2ccc(C(=O)O)c(O)c2)S(=O)(=O)c2c(F)c(F)c(F)c(F)c2F)c1 | 19.8 µM | –
8 | Cc1ccc(S(=O)(=O)N(CC(=O)N(Cc2ccc(C3CCCCC3)cc2)c2ccc(C(=O)O)c(O)c2)Cc2ccccc2)cc1 | 14.4 µM | –
9 | Cc1ccc(S(=O)(=O)N(CC(=O)N(Cc2ccc(C3CCCCC3)cc2)c2ccc(C(=O)O)c(O)c2)Cc2cccc(Cl)c2)cc1 | 6 µM | –
10 | Cc1ccc(S(=O)(=O)N(CC(=O)N(Cc2ccc(C3CCCCC3)cc2)c2ccc(C(=O)O)c(O)c2)CC(C)C)cc1 | 17 µM | –
11 | Cc1ccc(S(=O)(=O)N(CC(=O)N(Cc2ccc(C3CCCCC3)cc2)c2ccc(C(=O)O)c(O)c2)Cc2ccc(OC(F)(F)F)cc2)cc1 | 11.8 µM | –
12 | O=C(O)c1ccc(N(Cc2ccc(C3CCCCC3)cc2)C(=O)CNS(=O)(=O)c2c(F)c(F)c(F)c(F)c2F)cc1O | 32.4 µM | –
13 | Cc1ccc(S(=O)(=O)N(CC(=O)N(Cc2ccc(C3CCCCC3)cc2)c2ccc(C(=O)O)c(O)c2)Cc2cc(F)c(F)c(F)c2F)cc1 | 22.2 µM | –
14 | COC(=O)c1ccccc1CN(CC(=O)N(Cc1ccc(C2CCCCC2)cc1)c1ccc(C(=O)O)c(O)c1)S(=O)(=O)c1c(F)c(F)c(F)c(F)c1F | 17.4 µM | –
15 | Cc1ccc(S(=O)(=O)N(CC(=O)N(Cc2ccc(C3CCCCC3)cc2)c2ccc(C(=O)O)c(O)c2)Cc2c(F)cc(F)c(F)c2F)cc1 | 15.4 µM | –
16 | Cc1ccc(S(=O)(=O)N(CC(=O)N(Cc2ccc(C3CCCCC3)cc2)c2ccc(C(=O)O)c(O)c2)Cc2ccc(N)cc2)cc1 | 20.8 µM | –
17 | O=C(O)c1ccc(N(Cc2ccc(C3CCCCC3)cc2)C(=O)CN(Cc2ccccc2OC(F)(F)F)S(=O)(=O)c2c(F)c(F)c(F)c(F)c2F)cc1O | 10.2 µM | –
18 | Cc1ccc(S(=O)(=O)N(CC(=O)N(Cc2ccc(C3CCCCC3)cc2)c2ccc(C(=O)O)c(O)c2)Cc2cccc(OC(F)(F)F)c2)cc1 | 8 µM | –

Row | SMILES | IC50 [1] | IC50 (OCI-AML2)
19 | COC(=O)c1cccc(CN(CC(=O)N(Cc2ccc(C3CCCCC3)cc2)c2ccc(C(=O)O)c(O)c2)S(=O)(=O)c2ccc(C)cc2)c1 | 18.4 µM | –
20 | Cc1ccc(S(=O)(=O)N(CC(=O)N(Cc2ccc(C3CCCCC3)cc2)c2ccc(C(=O)O)c(O)c2)Cc2cccc(N)c2)cc1 | 12.4 µM | –
21 | CCCN(CC(=O)N(Cc1ccc(C2CCCCC2)cc1)c1ccc(C(=O)O)c(O)c1)S(=O)(=O)c1c(F)c(F)c(F)c(F)c1F | 20.6 µM | –
22 | COC(=O)c1cccc(CN(CC(=O)N(Cc2ccc(C3CCCCC3)cc2)c2ccc(C(=O)O)c(O)c2)S(=O)(=O)c2c(F)c(F)c(F)c(F)c2F)c1 | 30.8 µM | –
23 | CC(C)(C)OC(=O)N(CC(=O)N(Cc1ccc(C2CCCCC2)cc1)c1ccc(C(=O)O)c(O)c1)S(=O)(=O)c1c(F)c(F)c(F)c(F)c1F | 27.4 µM | –
24 | Cc1ccc(S(=O)(=O)N(CC(=O)N(Cc2ccc(C3CCCCC3)cc2)c2ccc(C(=O)O)c(O)c2)Cc2ccc3ccccc3c2)cc1 | 5 µM | –
25 | Cc1ccc(S(=O)(=O)N(CC(=O)N(Cc2ccc(C3CCCCC3)cc2)c2ccc(C(=O)O)c(O)c2)Cc2ccccc2OC(F)(F)F)cc1 | 7.2 µM | –
26 | O=C(O)c1ccc(N(Cc2ccc(C3CCCCC3)cc2)C(=O)CN(Cc2ccccc2F)S(=O)(=O)c2c(F)c(F)c(F)c(F)c2F)cc1O | 28 µM | –
27 | Cc1ccc(S(=O)(=O)N(CC(=O)N(Cc2ccc(C3CCCCC3)cc2)c2ccc(C(=O)O)c(O)c2)Cc2ccc(F)cc2C(F)(F)F)cc1 | 11 µM | –
28 | Cc1ccc(S(=O)(=O)N(CC(=O)N(Cc2ccc(C3CCCCC3)cc2)c2ccc(C(=O)O)c(O)c2)Cc2ccc(C#N)cc2)cc1 | 8.6 µM | –
29 | Cc1ccc(S(=O)(=O)N(CC(=O)N(Cc2ccc(C3CCCCC3)cc2)c2ccc(C(=O)O)c(O)c2)Cc2ccc(F)cc2)cc1 | 7.6 µM | –
30 | CCOC(=O)c1ccc(CN(CC(=O)N(Cc2ccc(C3CCCCC3)cc2)c2ccc(C(=O)O)c(O)c2)S(=O)(=O)c2ccc(C)cc2)cc1 | 7.6 µM | –
31 | Cc1ccc(S(=O)(=O)N(CC(=O)N(Cc2ccc(C3CCCCC3)cc2)c2ccc(C(=O)O)c(O)c2)Cc2ccccn2)cc1 | 45.2 µM | –
32 | Cc1ccc(S(=O)(=O)N(CC(=O)N(Cc2ccc(C3CCCCC3)cc2)c2ccc(C(=O)O)c(O)c2)Cc2ccccc2C#N)cc1 | 22.6 µM | –
33 | O=C(O)c1ccc(N(Cc2ccc(C3CCCCC3)cc2)C(=O)CN(Cc2ccc(Cl)cc2)S(=O)(=O)c2c(F)c(F)c(F)c(F)c2F)cc1O | 13.8 µM | –
34 | CN(CC(=O)N(Cc1ccc(C2CCCCC2)cc1)c1ccc(C(=O)O)c(O)c1)S(=O)(=O)c1c(F)c(F)c(F)c(F)c1F | – | 10 µM
35 | Cc1ccc(CN(CC(=O)N(Cc2ccc(C3CCCCC3)cc2)c2ccc(C(=O)O)c(O)c2)S(=O)(=O)c2ccc(C)cc2)cc1 | > 50 µM | –

Second part, led by results:

Row | IC50 [1] | SMILES | IC50 (OCI-AML2)
36 | 12.4 µM | O=C(O)c1ccc(N(Cc2ccc(C3CCCCC3)cc2)C(=O)CN(Cc2cc(F)c(F)c(F)c2F)S(=O)(=O)c2c(F)c(F)c(F)c(F)c2F)cc1O | –
37 | 11.6 µM | COC(=O)c1ccc(CN(CC(=O)N(Cc2ccc(C3CCCCC3)cc2)c2ccc(C(=O)O)c(O)c2)S(=O)(=O)c2ccc(C)cc2)cc1 | –
38 | 15.8 µM | Cc1ccc(S(=O)(=O)N(CC(=O)N(Cc2ccc(C3CCCCC3)cc2)c2ccc(C(=O)O)c(O)c2)Cc2ccccc2Cl)cc1 | –
39 | 17.6 µM | O=C(O)c1ccc(N(Cc2ccc(C3CCCCC3)cc2)C(=O)CN(Cc2c(F)cc(F)c(F)c2F)S(=O)(=O)c2c(F)c(F)c(F)c(F)c2F)cc1O | –
40 | 9.4 µM | N#Cc1ccc(CN(CC(=O)N(Cc2ccc(C3CCCCC3)cc2)c2ccc(C(=O)O)c(O)c2)S(=O)(=O)c2c(F)c(F)c(F)c(F)c2F)cc1 | –
41 | 17.6 µM | O=C(O)c1ccc(N(Cc2ccc(C3CCCCC3)cc2)C(=O)CN(Cc2ccc(F)cc2)S(=O)(=O)c2c(F)c(F)c(F)c(F)c2F)cc1O | –
42 | 21.6 µM | O=C(O)c1ccc(N(Cc2ccc(C3CCCCC3)cc2)C(=O)CN(Cc2ccc(OC(F)(F)F)cc2)S(=O)(=O)c2c(F)c(F)c(F)c(F)c2F)cc1O | –
43 | > 50 µM | C=CCN(CC(=O)N(Cc1ccc(C2CCCCC2)cc1)c1ccc(C(=O)O)c(O)c1)S(=O)(=O)c1ccc(C)cc1 | –
44 | 6.2 µM | Cc1ccc(S(=O)(=O)N(CC(=O)N(Cc2ccc(C3CCCCC3)cc2)c2ccc(C(=O)O)c(O)c2)Cc2ccc(Cl)cc2)cc1 | –
45 | 5.2 µM | Cc1ccc(S(=O)(=O)N(CC(=O)N(Cc2ccc(C3CCCCC3)cc2)c2ccc(C(=O)O)c(O)c2)Cc2cccc(C)c2)cc1 | –
46 | 46.6 µM | Cc1ccc(S(=O)(=O)N(CC(=O)N(Cc2ccc(C3CCCCC3)cc2)c2ccc(C(=O)O)c(O)c2)Cc2ccncc2)cc1 | –
47 | 10 µM | Cc1ccc(S(=O)(=O)N(CC(=O)N(Cc2ccc(C3CCCCC3)cc2)c2ccc(C(=O)O)c(O)c2)Cc2ccccc2[N+](=O)[O-])cc1 | –
48 | 9.6 µM | Cc1ccc(S(=O)(=O)N(CC(=O)N(Cc2ccc(C3CCCCC3)cc2)c2ccc(C(=O)O)c(O)c2)Cc2ccc(SC(F)(F)F)cc2)cc1 | –
49 | > 50 µM | Cc1ccc(S(=O)(=O)N(CC(=O)N(Cc2ccc(C3CCCCC3)cc2)c2ccc(C(=O)O)c(O)c2)Cc2cccnc2)cc1 | –
50 | 18.2 µM | O=C(O)c1ccc(N(Cc2ccc(C3CCCCC3)cc2)C(=O)CN(Cc2cccc(Cl)c2)S(=O)(=O)c2c(F)c(F)c(F)c(F)c2F)cc1O | –
51 | 5 µM | Cc1ccc(S(=O)(=O)N(CC(=O)N(Cc2ccc(C3CCCCC3)cc2)c2ccc(C(=O)O)c(O)c2)Cc2cccc([N+](=O)[O-])c2)cc1 | –
52 | 14.4 µM | O=C(O)c1ccc(N(Cc2ccc(C3CCCCC3)cc2)C(=O)CN(Cc2ccccc2)S(=O)(=O)c2c(F)c(F)c(F)c(F)c2F)cc1O | –
53 | 11 µM | O=C(O)c1ccc(N(Cc2ccc(C3CCCCC3)cc2)C(=O)CN(Cc2ccccc2Cl)S(=O)(=O)c2c(F)c(F)c(F)c(F)c2F)cc1O | –
54 | > 50 µM | Cc1ccc(S(=O)(=O)N(CC(N)=O)CC(=O)N(Cc2ccc(C3CCCCC3)cc2)c2ccc(C(=O)O)c(O)c2)cc1 | –
55 | 14.6 µM | Cc1cccc(CN(CC(=O)N(Cc2ccc(C3CCCCC3)cc2)c2ccc(C(=O)O)c(O)c2)S(=O)(=O)c2c(F)c(F)c(F)c(F)c2F)c1 | –
56 | 11.4 µM | N#Cc1ccccc1CN(CC(=O)N(Cc1ccc(C2CCCCC2)cc1)c1ccc(C(=O)O)c(O)c1)S(=O)(=O)c1c(F)c(F)c(F)c(F)c1F | –
57 | 17.8 µM | O=C(O)c1ccc(N(Cc2ccc(C3CCCCC3)cc2)C(=O)CN(Cc2cccc(OC(F)(F)F)c2)S(=O)(=O)c2c(F)c(F)c(F)c(F)c2F)cc1O | –
58 | 9 µM | Cc1ccc(S(=O)(=O)N(CC(=O)N(Cc2ccc(C3CCCCC3)cc2)c2ccc(C(=O)O)c(O)c2)Cc2cccc(F)c2)cc1 | –
59 | 22.8 µM | Cc1ccc(S(=O)(=O)N(CC(=O)N(Cc2ccc(C3CCCCC3)cc2)c2ccc(C(=O)O)c(O)c2)Cc2c(F)c(F)cc(F)c2F)cc1 | –
60 | 10.6 µM | Cc1ccc(S(=O)(=O)N(CC(=O)N(Cc2ccc(C3CCCCC3)cc2)c2ccc(C(=O)O)c(O)c2)Cc2ccccc2F)cc1 | –
61 | 21.8 µM | O=C(O)c1ccc(N(Cc2ccc(C3CCCCC3)cc2)C(=O)CN(Cc2ccc3ccccc3c2)S(=O)(=O)c2c(F)c(F)c(F)c(F)c2F)cc1O | –
62 | 14.4 µM | Cc1ccc(CN(CC(=O)N(Cc2ccc(C3CCCCC3)cc2)c2ccc(C(=O)O)c(O)c2)S(=O)(=O)c2c(F)c(F)c(F)c(F)c2F)cc1 | –
